What was measured:
[1] = organism: Ovis aries; test: Inhibition of sheep brain tubulin polymerization at 100 uM after 40 mins by DAPI staining-based fluorescence assay
How it was run: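 Microtubular protein was purified from sheep brain by two assembly/disassembly cycles (37 °C/0 °C) in MES buffer (100 mM MES pH 6.6, 1 mM EGTA, 0.5 mM MgCl₂). Compound in DMSO was added to 10 µM tubulin with 10 µM DAPI and incubated 40 min at RT. GTP (1 mM) was then added, and assembly was followed by DAPI fluorescence at 37 °C.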

[2] = system: MDA-MB-435; test: Cytotoxicity against human MDA-MB-435 cells assessed as cell growth at 10 uM after 48 hrs by MTT assay relative to untreated control; type: functional; conditions: MDA-MB-435, 48 h, read-out: Activity
How it was run: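 Melanoma lines grown at 37 °C in humidified 5% CO2: MDA-MB-435 in DMEM/Ham's F12 1:1 with 10% FCS and antibiotics, SK-MEL-2 in RPMI-1640 with 10% FCS. Cells plated 24 h, then exposed 48 h to 100–0.01 µM (dilutions from fresh 100 µM stock in medium). MTT 0.5 mg/mL added for 4 h, crystals dissolved in EtOH/DMSO 1:1, absorbance read at 540 nm. Mean ± SD of three independent experiments.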

`C[C@@H]1NC(c2ccc([N+](=O)[O-])cc2)=Nc2nc3ccccn3c2C1=O` showed an inhibition [1] of 30% and a growth at 10 µM [2] of 99%.
`C[C@@H]1NC(=O)Nc2nc3ccccn3c2C1=O` showed an inhibition [1] of 8% and a growth at 10 µM [2] of 86%.
